Results from ChEMBL document CHEMBL1125169, “Trifluoromethylacetylenic alcohols as affinity labels: inactivation of estradiol dehydrogenase by a trifluoromethylacetylenic secostradiol” (J Med Chem, 1990).
Each block holds one molecule with its values, some of them ahead of it.

Assays:
[1] = biological target: T1, 17-beta-hydroxysteroid dehydrogenase type 1 (Homo sapiens) (UniProt P14061); assay: Tested by protection experiments to demonstrate the inactivation of estradiol dehydrogenase and the kinetic parameter Kapp was reported at a concentration of 20 uM
T1 sequence (whole entry): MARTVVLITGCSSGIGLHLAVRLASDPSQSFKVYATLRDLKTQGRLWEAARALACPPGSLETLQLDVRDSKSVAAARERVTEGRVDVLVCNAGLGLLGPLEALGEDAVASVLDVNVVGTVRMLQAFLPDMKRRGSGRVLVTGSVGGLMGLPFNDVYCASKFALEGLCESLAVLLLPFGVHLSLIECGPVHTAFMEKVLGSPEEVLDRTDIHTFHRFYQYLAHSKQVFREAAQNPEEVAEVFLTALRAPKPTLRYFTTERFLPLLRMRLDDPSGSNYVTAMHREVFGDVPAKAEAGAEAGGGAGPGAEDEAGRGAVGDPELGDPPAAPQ
Procedure, shortened: (§1)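 Inactivation of estradiol dehydrogenase with inhibitor at 20 μM, either alone or with a protecting ligand: 17β-estradiol or 17α-estradiol at 32 μM, or cofactors at 150 μM. Apparent inactivation rate constant (kapp, min⁻¹) was taken from least-squares fits of the time courses (r ≥ 0.992).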

[2] = The limiting half life time was reported
Procedure, shortened: (§2)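 Time-dependent inactivation of estradiol dehydrogenase was run at several inhibitor concentrations without NAD⁺, in 1 M carbonate buffer (pH 9.2) with glycerol omitted. Points are the mean of three experiments (two at 80 μM). Pseudo-first-order inactivation kinetics gave Ki and limiting t1/2.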

[3] = biological target: T1, 17-beta-hydroxysteroid dehydrogenase type 1 (Homo sapiens); assay: Tested by protection experiments to demonstrate the inactivation of estradiol dehydrogenase and the kinetic parameter Kapp was reported at a concentration of 150 uM; procedure, shortened: as §1
[4] = biological target: T2, 17-beta-hydroxysteroid dehydrogenase type 1 (Homo sapiens, UniProt P14061); assay: Tested for time-dependent inactivation of the enzyme that followed pseudo- first- order kinetics in the absence of NAD+ and the Ki values were reported; procedure, shortened: as §2
T2 sequence (P14061 whole entry): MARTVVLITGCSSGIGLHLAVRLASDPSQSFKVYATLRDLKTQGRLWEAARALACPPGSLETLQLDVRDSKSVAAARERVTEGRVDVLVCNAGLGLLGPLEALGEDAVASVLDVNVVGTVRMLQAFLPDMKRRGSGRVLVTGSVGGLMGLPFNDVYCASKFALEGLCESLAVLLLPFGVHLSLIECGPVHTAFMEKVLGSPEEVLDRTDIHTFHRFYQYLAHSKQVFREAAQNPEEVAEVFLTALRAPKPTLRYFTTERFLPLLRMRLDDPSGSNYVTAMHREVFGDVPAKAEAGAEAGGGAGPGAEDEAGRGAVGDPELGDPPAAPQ

[5] = biological target: T2, 17-beta-hydroxysteroid dehydrogenase type 1; assay: Tested by protection experiments to demonstrate the inactivation of estradiol dehydrogenase and the kinetic parameter Ki app was reported at a concentration of 20 uM; details: read-out: Ki app; procedure, shortened: as §1
[6] = substrate: C#CC(O)[C@@]1(C)CCC2c3ccc(O)cc3CCC2C1

K app [1]: 0.013 min⁻¹
Molecule: C[C@]12CC[C@@H]3c4ccc(O)cc4CC[C@H]3[C@@H]1CC[C@@H]2O

K app [1]: 0.01 min⁻¹
Molecule: C[C@]12CC[C@@H]3c4ccc(O)cc4CC[C@H]3[C@@H]1CC[C@H]2O

half-life [2]: 8 min | K app [3]: 0.011 min⁻¹ | K app [1]: 0.021 min⁻¹ | Ki [4]: 65 µM
Molecule: C[C@@]1(C(O)C#CC(F)(F)F)CCC2c3ccc(O)cc3CCC2C1 (single isomer, unassigned)

half-life [2]: 7 min | K app [3]: 0.014 min⁻¹ | K app [1]: 0.026 min⁻¹ | Ki [4]: 59 µM
Molecule: C[C@]1(C(O)C#CC(F)(F)F)CCC2c3ccc(O)cc3CCC2C1 (stereo not given in full)

Ki [5]: 2.8 µM
Molecule: C#CC(=O)[C@@]1(C)CCC2c3ccc(O)cc3CCC2C1 (stereo not given in full)

More lines, now with the values behind:

Molecule: C[C@]12CC[C@@H]3c4ccc(O)cc4CC[C@H]3[C@@H]1CC[C@@H]2O.NC(=O)C1=CN([C@@H]2O[C@H](COP(=O)(O)OP(=O)(O)OC[C@H]3O[C@@H](n4cnc5c(N)ncnc54)[C@H](O)[C@@H]3O)[C@@H](O)[C@H]2O)C=CC1
K app [1]: 0.013 min⁻¹

Molecule: NC(=O)c1ccc[n+]([C@@H]2O[C@H](COP(=O)([O-])OP(=O)(O)OC[C@H]3O[C@@H](n4cnc5c(N)ncnc54)[C@H](O)[C@@H]3O)[C@@H](O)[C@H]2O)c1
K app [1]: 0.013 min⁻¹

Molecule: NC(=O)C1=CN(C2OC(COP(=O)(O)OP(=O)(O)OC[C@H]3O[C@@H](n4cnc5c(N)ncnc54)[C@H](O)[C@@H]3O)[C@H](O)[C@@H]2O)C=CC1 (stereo not given in full)
K app [1]: 0.025 min⁻¹

B1: 17-beta-hydroxysteroid dehydrogenase type 1 (Homo sapiens), P14061 (protein)
chain: MARTVVLITGCSSGIGLHLAVRLASDPSQSFKVYATLRDLKTQGRLWEAARALACPPGSLETLQLDVRDSKSVAAARERVTEGRVDVLVCNAGLGLLGPLEALGEDAVASVLDVNVVGTVRMLQAFLPDMKRRGSGRVLVTGSVGGLMGLPFNDVYCASKFALEGLCESLAVLLLPFGVHLSLIECGPVHTAFMEKVLGSPEEVLDRTDIHTFHRFYQYLAHSKQVFREAAQNPEEVAEVFLTALRAPKPTLRYFTTERFLPLLRMRLDDPSGSNYVTAMHREVFGDVPAKAEAGAEAGGGAGPGAEDEAGRGAVGDPELGDPPAAPQ
Km [6]: 79 µM
